Article PMC4168784 (ACS Chemical Biology, 2014)
Read-outs that look alike come from different tables or passages of the source. Square brackets hold non-standard residues; d marks the D form. Peptide text beside a SMILES is read from it. Orn(N5-OH,N5-Ac) = CC(=O)N(O)CCC[C@H](N)C(=O)O

How the values were obtained:
[1] = test system: DFO:YxeB-S142-6×His complex; assay: Fe-/Ga-/Cr-DFO substrate binding; type: biochemical, Bacillus cereus; settings: ICP analysis; for metal exchange rates or displaced substrate rates: 0.2 nmol/mL added, 30 min incubation; for substrates bound to YxeB except DFO: 0.2 nmol/mL metal–substrate added to YxeB:DFO, after 30 min incubation
In short: (§1)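 2 μM His-tagged YxeB variant, 4 μM DFO and Ni-agarose beads were shaken 2 h at RT in TBS (25 mM Tris-HCl, pH 7.4). Then 0.2 μM (final) Fe-, Ga- or Cr-hydroxamate was added at RT. Pellets collected at 0–30 min were digested overnight in 3.5% nitric acid and measured by ICP with 0.1 ppm Eu internal standard. Results are the mean of three experiments, with standard errors.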

[2] = test system: DFO:YxeB-L/S142-6×His complex; assay: ICP exchange or displacement assay, text statements covering both variants; type: biochemical, Bacillus cereus; settings: 0.2 μM added; for metal (Ga, Fe, Cr) contained in the YxeB complexes: both YxeB-L142 and -S142 complexes; for amounts of metal transferred after 5 min incubation: both variants; for Ga and Fe transferred to the DFO:YxeB complex: within the 5 min incubation time
In short: as §1

YxeB-S142-6×His [3] = biological target: T1, YxeB-S142-6×His (Bacillus cereus, UniProt Q81IK3, L142S); settings: calculated previously; cited from earlier work
T1 sequence (Q81IK3 19-306 L142S): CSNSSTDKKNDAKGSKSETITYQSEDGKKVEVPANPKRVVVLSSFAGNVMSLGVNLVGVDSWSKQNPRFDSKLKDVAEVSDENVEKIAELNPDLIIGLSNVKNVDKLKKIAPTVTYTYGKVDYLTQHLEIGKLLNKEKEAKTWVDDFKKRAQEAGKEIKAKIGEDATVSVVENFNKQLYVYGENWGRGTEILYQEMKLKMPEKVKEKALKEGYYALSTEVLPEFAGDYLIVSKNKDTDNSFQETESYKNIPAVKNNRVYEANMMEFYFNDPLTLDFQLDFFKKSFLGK

[4] = test system: DFO:YxeB-L142-6×His complex; assay: Fe-/Ga-/Cr-DFO substrate binding; type: biochemical, Bacillus cereus; settings: ICP analysis; for metal exchange rates or displaced substrate rates: 0.2 nmol/mL added, 30 min incubation; for substrates bound to YxeB except DFO: 0.2 nmol/mL metal–substrate added to YxeB:DFO, after 30 min incubation
In short: as §1

YxeB-L142-6×His [5] = biological target: T2, YxeB-L142-6×His (Bacillus cereus, UniProt Q81IK3); settings: calculated previously; cited from earlier work
T2 sequence (Q81IK3 19-306): T1 sequence (Q81IK3 19-306 L142S)

YxeB-L142-6×His [6] = biological target: T2, YxeB-L142-6×His; assay: Fluorescence quenching; type: binding
YxeB-S142-6×His [7] = biological target: T1, YxeB-S142-6×His; assay: Fluorescence quenching; type: binding
YxeB-L142-6×His [8] = biological target: T2, YxeB-L142-6×His; assay: Substrate binding assay using RP-HPLC; settings: bound = substrate detected in the protein complex analyzed by RP-HPLC
In short: (§2)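 His-tagged protein (2 μM) was bound to Ni-agarose beads in TBS over 2 h at RT. Substrate was added for 10 min at RT: 10 μM metal complex or 20 μM apo-ligand. Pellets were washed twice, then extracted with 20% acetonitrile (Ga complex) or 0.1% TFA for 20 min. C18 RP-HPLC at 220 nm followed, with a 0–25% acetonitrile gradient.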

TC137 strain [9] = assay: Growth assay in iron-limited minimum medium; type: cell-based, Bacillus cereus; settings: 10 or 100 nM siderophore in iron-limited minimum medium
YxeB-S142-6×His [10] = biological target: T1, YxeB-S142-6×His; assay: Substrate binding assay using RP-HPLC; settings: bound = substrate detected in the protein complex analyzed by RP-HPLC
In short: as §2

TC137 strain [11] = assay: Disc diffusion assay; type: cell-based, Bacillus cereus; settings: 10 nmol infused in the disc (supplement: 10 pmol)
In short: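 Sterile filter discs were loaded with 10 nmol siderophore; 6 μL DMSO served as the negative control. Growth was scored around each disc.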

[12] = cited from earlier work
[13] = test system: DFO:YxeB-L142-6×His complex; assay: Iron exchange experiment in vitro analysed by RP-HPLC; type: biochemical, Bacillus cereus; settings: for metal exchange rate (FO formed): 0.2 nmol/mL added; for FO bound to YxeB (iron transferred to DFO): 0.2 nmol/mL metal–substrate added to YxeB:DFO, 40 min incubation
[14] = Iron exchange experiment without the YxeB protein; settings: 0.2 μM AcFO, 4 μM DFO, no protein; up to 24 h
In short: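 No protein was present: 4 μM DFO and 0.2 μM acetylated ferrioxamine (final concentrations) were mixed in TBS at RT. Samples taken at 0 and 5 min and at 1, 3 and 24 h went directly onto C18 RP-HPLC (0.1% TFA/acetonitrile, 0–25% over 50 min, 220 nm).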

[15] = test system: DFO:YxeB-S142-6×His complex; assay: Iron exchange experiment in vitro analysed by RP-HPLC; type: biochemical, Bacillus cereus
In short: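 His-tagged YxeB (2 μM), 4 μM DFO and Ni-agarose beads were mixed 2 h at RT in TBS, then given 0.2 μM (final) acetylated ferrioxamine. Pelleted aliquots were washed twice and eluted 20 min in 0.01% TFA. Eluates ran on C18 RP-HPLC (0.1% TFA/acetonitrile, 0–25% over 50 min, 220 nm) to quantify bound ligands.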

[16] = test system: wild-type strains, TC128 and TC129; assay: Cr-DFO and Ga-DFO import, metal in cells measured by ICP; type: cell-based, Bacillus cereus; settings: 2 μM metal complex added in the culture
In short: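 B. cereus cultures at OD600 0.8–1.3 received 2 μM metal–siderophore complex. Incubation was 120 min for Cr and 80 min for Ga, by which point OD600 was 1.6–2.1. Cell-associated Cr or Ga was then quantified by ICP. Values are the average of two independent experiments, with standard errors.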

[17] = read-out: Kd (nM) by FQ assay, calculated using fluorescence quenching data previously described
[18] = read-out: Kd (nM) by FQ assay, calculated by Hyperquad, SD in parentheses

CC(=O)N([O-])CCCCCNC(=O)CCC(=O)N([O-])CCCCCNC(=O)CCC(=O)N([O-])CCCCCN.[Fe+3] [FO, ferrioxamine B]
metal exchange rates or displaced substrate rates [1]: 83% | substrates bound to YxeB except DFO [1]: 0.166 nmol/mL sample | metal (Ga, Fe, Cr) contained in the YxeB complexes [2]: > 0.15 nmol/mL reaction solution | amounts of metal transferred after 5 min incubation [2]: 0.14–0.18 nmol/mL reaction solution | Ga and Fe transferred to the DFO:YxeB complex [2]: > 70% | Kd (YxeB-S142-6×His [3]): 29.1 nM | metal exchange rates or displaced substrate rates [4]: 86% | substrates bound to YxeB except DFO [4]: 0.172 nmol/mL sample | Kd (YxeB-L142-6×His [5]): 38.8 nM

CC(=O)N(O)CCC[C@@H]1NC(=O)CNC(=O)CNC(=O)CNC(=O)[C@H](CCCN(O)C(C)=O)NC(=O)[C@H](CCCN(O)C(C)=O)NC1=O [DFch, desferrichrome] (cyclo(GGG[Orn(N5-OH,N5-Ac)][Orn(N5-OH,N5-Ac)][Orn(N5-OH,N5-Ac)]))
Kd (YxeB-L142-6×His [6]): 104 nM | Kd (YxeB-S142-6×His [7]): 23 nM | binding assay (HPLC) (YxeB-L142-6×His [8]): bound ^d | growth of TC137 compared to wild-type strains TC129 and TC128 (TC137 strain [9]): delayed | binding assay (HPLC) (YxeB-S142-6×His [10]): bound ^d | growth around a disc containing the siderophore (TC137 strain [11]): did not grow

CC(=O)N(O)CCC[C@@H]1NC(=O)CNC(=O)CNC(=O)CNC(=O)[C@H](CCCN(O)C(C)=O)NC(=O)[C@H](CCCN(O)C(C)=O)NC1=O.[Fe+3] [Fch, ferrichrome] (cyclo(GGG[Orn(N5-OH,N5-Ac)][Orn(N5-OH,N5-Ac)][Orn(N5-OH,N5-Ac)]))
Kd (YxeB-L142-6×His [6]; [17]): 43 nM | Kd (YxeB-S142-6×His [7]; [17]): 29.3 nM | binding assay (HPLC) (YxeB-L142-6×His [8]): bound ^d | binding assay (HPLC) (YxeB-S142-6×His [10]): bound ^d | pFe^III [12]: 25.2 | Fch bound to YxeB (displacement) ([13]; RP-HPLC, 0.2 nmol/mL Fch added, 40 min): 0.037 nmol/mL sample | metal exchange rate (FO formed) ([13]; RP-HPLC, 40 min): 0% | FO bound to YxeB (iron transferred to DFO) ([13]; RP-HPLC): 0 nmol/mL sample | amount of Fch bound to the protein ([13]; displacement mechanism, 0.2 μM Fch, 40 min): 0.037 µM

CC(=O)NCCCCCN(O)C(=O)CCC(=O)NCCCCCN(O)C(=O)CCC(=O)NCCCCCN(O)C(C)=O [AcDFO]
Kd (YxeB-S142-6×His [7]): 30.7 nM | binding assay (HPLC) (YxeB-L142-6×His [8]): bound ^d | binding assay (HPLC) (YxeB-S142-6×His [10]): bound ^d

C=CC1=C(C)c2cc3[n-]c(cc4[n-]c(cc5nc(cc1n2)C(C)=C5C=C)c(C)c4CCC(=O)O)c(CCC(=O)O)c3C.O.[Fe+2] [hematin]
metal exchange rate (FO formed) ([13]; RP-HPLC, 40 min): ≤ 1% | FO bound to YxeB (iron transferred to DFO) ([13]; RP-HPLC): 0.003 nmol/mL sample

O=C([O-])CN(CCN(CC(=O)[O-])CC(=O)[O-])CC(=O)[O-].[Fe+3] [Fe-EDTA]
pFe^III [12]: 23.4 | metal exchange rate (FO formed) ([13]; RP-HPLC, 40 min): ≤ 1% | FO bound to YxeB (iron transferred to DFO) ([13]; RP-HPLC): 0.003 nmol/mL sample

CC(=O)N(O)CCCCCNC(=O)CCC(=O)N(O)CCCCCNC(=O)CCC(=O)N(O)CCCCCN [DFO, desferrioxamine B]
growth of TC137 compared to wild-type strains TC129 and TC128 (TC137 strain [9]): delayed | Kd (YxeB-S142-6×His [3]): 35.9 nM | growth around a disc containing the siderophore (TC137 strain [11]): did not grow | pFe^III [12]: 26.6

CC(=O)NCCCCCN(O)C(=O)CCC(=O)NCCCCCN(O)C(=O)CCC(=O)NCCCCCN(O)C(C)=O.[Fe+3] [AcFO]
Kd (YxeB-L142-6×His [6]; [18]): 25.4 nM | Kd (YxeB-S142-6×His [7]; [18]): 31.6 nM | iron exchange between AcFO and DFO without YxeB [14]: did not occur | binding assay (HPLC) (YxeB-L142-6×His [8]): bound ^d | AcDFO bound to YxeB ([15]; 0.2 nmol/mL AcFO added): 0.089 nmol/mL sample | metal exchange rate (FO formed) ([15]; 0.2 nmol/mL AcFO added): 72% | FO bound to YxeB (iron transferred to DFO) ([15]; 0.2 nmol/mL AcFO added, 10 min incubation): 0.144 nmol/mL sample | rate of iron-released substrate remaining bound to YxeB ([15]; AcDFO after AcFO addition): 45% | binding assay (HPLC) (YxeB-S142-6×His [10]): bound ^d | exchange amount (FO formed) after 8 min incubation ([13]; 0.2 μM AcFO added, 8 min): approximately 0.2 μM | incubation time after which iron exchange with YxeB was complete ([13]; 0.2 μM AcFO, 4 μM DFO, 2 μM YxeB-L142-6×His): 2 min | AcDFO bound to YxeB ([13]; RP-HPLC, 0.2 nmol/mL AcFO added, 40 min): 0.110 nmol/mL sample | metal exchange rate (FO formed) ([13]; RP-HPLC, 40 min): 77% | FO bound to YxeB (iron transferred to DFO) ([13]; RP-HPLC): 0.153 nmol/mL sample | rate of iron-released substrate remaining bound to YxeB ([13]; RP-HPLC, AcDFO after AcFO addition): 55%

CC(=O)N(O)CCCCCNC(=O)CCC(=O)N(O)CCCCCNC(=O)CCC(=O)N(O)CCCCCN.[Ga+3] [Ga-DFO]
Kd (YxeB-L142-6×His [6]; [18]): 59.2 nM | Kd (YxeB-S142-6×His [7]; [18]): 44.6 nM | metal exchange rates or displaced substrate rates [1]: 83% | substrates bound to YxeB except DFO [1]: 0.165 nmol/mL sample | Ga or Cr in the cells (import) [16]: contained Ga or Cr in the cells | binding assay (HPLC) (YxeB-L142-6×His [8]): bound ^d | metal (Ga, Fe, Cr) contained in the YxeB complexes [2]: > 0.15 nmol/mL reaction solution | amounts of metal transferred after 5 min incubation [2]: 0.14–0.18 nmol/mL reaction solution | Ga and Fe transferred to the DFO:YxeB complex [2]: > 70% | binding assay (HPLC) (YxeB-S142-6×His [10]): bound ^d | metal exchange rates or displaced substrate rates [4]: 78% | substrates bound to YxeB except DFO [4]: 0.155 nmol/mL sample

ferric citrate [Fe-Cit]
metal exchange rate (FO formed) ([13]; RP-HPLC, 40 min): 45% | FO bound to YxeB (iron transferred to DFO) ([13]; RP-HPLC): 0.089 nmol/mL sample

O=C(N[C@H]1COC(=O)[C@@H](NC(=O)c2cccc([O-])c2[O-])COC(=O)[C@@H](NC(=O)c2cccc([O-])c2[O-])COC1=O)c1cccc([O-])c1[O-].[Fe+3] [Fe-Ent, Fe-enterobactin]
pFe^III [12]: 34.3 | metal exchange rate (FO formed) ([13]; RP-HPLC, 40 min): ≤ 5%
